From ChEMBL document CHEMBL1155027, “Synthesis and proteasome inhibition of glycyrrhetinic acid derivatives” (Bioorg Med Chem, 2008)
Calls of active or inactive are those of the source. The rule behind the calls is not given here. Residues, ends and D or L forms follow the SMILES beside them.

Legend:
[1] = Inhibition of chymotrypsin-like activity of human 20S proteasome
[2] = Inhibition of trypsin-like activity of human 20S proteasome
Method in brief: (§1)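 Purified human 20S proteasome assayed with the activator PA28 (16 µg/ml) and fluorogenic substrates: Suc-Leu-Leu-Val-Tyr-AMC for chymotrypsin-like, Bz-VGR-AMC for trypsin-like, and (Z)-LLE-bNA for caspase-like activity. Fluorescence was read at 360/460 nm across a range of inhibitor concentrations. IC50 is the concentration that halves reaction velocity (ΔRFU/min), taken from a plot of velocity against log concentration.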

[3] = Inhibition of caspase-like activity of human 20S proteasome; method in brief: as §1
[4] = test system: MT4; test: Inhibition of chymotrypsin-like activity of 20S proteasome in human MT4 cells at 0.25 uM after 3 hrs; assay type: cell-based
[5] = test system: MT4; test: Inhibition of TNF-alpha-induced 20S proteasome degradation of IkappaBalpha in human MT4 cells at 1.6 uM after 3 hrs by Western blot analysis; assay type: cell-based
Method in brief: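 MT4 cells pretreated with inhibitor 3 h, then TNFα 10 ng/ml for 30 min; cytosolic proteins resolved on 12% SDS-PAGE, transferred to nitrocellulose and Western blotted for IκBα, with β-actin as loading reference.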

Row | SMILES | IC50 [1] | further results
1 | CC(=O)O[C@H]1CC[C@]2(C)[C@H]3C(=O)C=C4[C@@H]5C[C@@](C)(C(=O)O)CC[C@]5(C)CC[C@@]4(C)[C@]3(C)CC[C@H]2C1(C)C [ACETOXOLONE] | > 40 µM | 
2 | CC1(C)[C@@H](OC(=O)Cc2ccc(CC(=O)O)cc2)CC[C@]2(C)[C@H]3C(=O)C=C4[C@@H]5C[C@@](C)(C(=O)O)CC[C@]5(C)CC[C@@]4(C)[C@]3(C)CC[C@@H]12 | 1.78 µM | 
3 | CC1(C)[C@@H](OC(=O)c2ccc(C(=O)O)cc2)CC[C@]2(C)[C@H]3C(=O)C=C4[C@@H]5C[C@@](C)(C(=O)O)CC[C@]5(C)CC[C@@]4(C)[C@]3(C)CC[C@@H]12 | 0.31 µM | 
4 | CC1(C)[C@@H](OC(=O)Cc2cccc(CC(=O)O)c2)CC[C@]2(C)[C@H]3C(=O)C=C4[C@@H]5C[C@@](C)(C(=O)O)CC[C@]5(C)CC[C@@]4(C)[C@]3(C)CC[C@@H]12 | 1.05 µM | 
5 | CC1(C)[C@@H](OC(=O)c2cccc(C(=O)O)c2)CC[C@]2(C)[C@H]3C(=O)C=C4[C@@H]5C[C@@](C)(C(=O)O)CC[C@]5(C)CC[C@@]4(C)[C@]3(C)CC[C@@H]12 | 0.22 µM | IC50 [2]: 2.91 µM; inhibition [4]: 50%; Activity [5]: Active; IC50 [3]: 3.56 µM
6 | CC(=O)Cc1ccc(OCC(=O)O[C@H]2CC[C@]3(C)[C@H]4C(=O)C=C5[C@@H]6C[C@@](C)(C(=O)O)CC[C@]6(C)CC[C@@]5(C)[C@]4(C)CC[C@H]3C2(C)C)cc1 | 2.27 µM | 
7 | COC(=O)C(CC(C)C)NC(=O)[C@@]1(C)CC[C@]2(C)CC[C@]3(C)C(=CC(=O)[C@@H]4[C@@]5(C)CC[C@H](OC(C)=O)C(C)(C)[C@@H]5CC[C@]43C)[C@@H]2C1 (stereo partly specified) | > 40 µM | 
8 | CC(=O)N[C@@H](CSC(=O)C1([C@@H](O)C(C)C)NC(=O)[C@H](C)[C@@H]1O)C(=O)O (single isomer, unassigned) [LACTACYSTIN] |  | IC50 [2]: > 30 µM; IC50 [3]: > 30 µM
9 | CSCC[C@@H](C=O)NC(=O)[C@H](CC(C)C)NC(=O)[C@H](CC(C)C)NC(C)=O (Ac-Leu-Leu-Met-aldehyde) | 5.25 µM | IC50 [2]: > 25 µM; IC50 [3]: 22.5 µM
10 | CC(C)CC(NC(=O)[C@@]1(C)CC[C@]2(C)CC[C@]3(C)C(=CC(=O)[C@@H]4[C@@]5(C)CC[C@H](O)C(C)(C)[C@@H]5CC[C@]43C)[C@@H]2C1)C(=O)O (stereo partly specified) | > 40 µM | 
11 | CC(C)CC(NC(=O)[C@@]1(C)CC[C@]2(C)CC[C@]3(C)C(=CC(=O)[C@@H]4[C@@]5(C)CC[C@H](OC(=O)CC(C)(C)C(=O)O)C(C)(C)[C@@H]5CC[C@]43C)[C@@H]2C1)C(=O)O (stereo partly specified) | 3.09 µM | 

The next lines start with results.

Row | IC50 [1] | SMILES | further results
12 | 8.7 µM | CC(C(=O)O)C(C)C(=O)O[C@H]1CC[C@]2(C)[C@H]3C(=O)C=C4[C@@H]5C[C@@](C)(C(=O)O)CC[C@]5(C)CC[C@@]4(C)[C@]3(C)CC[C@H]2C1(C)C (stereo partly specified) | 
13 | 2.63 µM | CC1(C)[C@@H](OC(=O)CCC(=O)O)CC[C@]2(C)[C@H]3C(=O)C=C4[C@@H]5C[C@@](C)(C(=O)O)CC[C@]5(C)CC[C@@]4(C)[C@]3(C)CC[C@@H]12 [CARBENOXOLONE] | 
14 | 22.3 µM | CC1(C)[C@@H](O)CC[C@]2(C)[C@H]3C(=O)C=C4[C@@H]5C[C@@](C)(C(=O)O)CC[C@]5(C)CC[C@@]4(C)[C@]3(C)CC[C@@H]12 [ENOXOLONE] | IC50 [2]: > 40 µM; IC50 [3]: > 40 µM
15 | 0.87 µM | CC(C)(CC(=O)O[C@H]1CC[C@]2(C)[C@H]3C(=O)C=C4[C@@H]5C[C@@](C)(C(=O)O)CC[C@]5(C)CC[C@@]4(C)[C@]3(C)CC[C@H]2C1(C)C)C(=O)O | 
16 | 6.86 µM | CC(C)(CC(=O)O)CC(=O)O[C@H]1CC[C@]2(C)[C@H]3C(=O)C=C4[C@@H]5C[C@@](C)(C(=O)O)CC[C@]5(C)CC[C@@]4(C)[C@]3(C)CC[C@H]2C1(C)C | 
17 | 2.08 µM | CC1(C)[C@@H](OC(=O)c2ccccc2)CC[C@]2(C)[C@H]3C(=O)C=C4[C@@H]5C[C@@](C)(C(=O)O)CC[C@]5(C)CC[C@@]4(C)[C@]3(C)CC[C@@H]12 | 
18 | 0.29 µM | CC1(C)[C@@H](OC(=O)CCCCC(=O)O)CC[C@]2(C)[C@H]3C(=O)C=C4[C@@H]5C[C@@](C)(C(=O)O)CC[C@]5(C)CC[C@@]4(C)[C@]3(C)CC[C@@H]12 | IC50 [2]: 3.32 µM; IC50 [3]: 5.02 µM
19 | 0.35 µM | CC1(C)[C@@H](OC(=O)C/C=C/CC(=O)O)CC[C@]2(C)[C@H]3C(=O)C=C4[C@@H]5C[C@@](C)(C(=O)O)CC[C@]5(C)CC[C@@]4(C)[C@]3(C)CC[C@@H]12 | IC50 [2]: 19.3 µM; IC50 [3]: 26.5 µM
20 | 1.92 µM | CC(C)C(=O)O[C@H]1CC[C@]2(C)[C@H]3C(=O)C=C4[C@@H]5C[C@@](C)(C(=O)O)CC[C@]5(C)CC[C@@]4(C)[C@]3(C)CC[C@H]2C1(C)C | 
21 | > 40 µM | CCC(=O)O[C@H]1CC[C@]2(C)[C@H]3C(=O)C=C4[C@@H]5C[C@@](C)(C(=O)O)CC[C@]5(C)CC[C@@]4(C)[C@]3(C)CC[C@H]2C1(C)C | 
22 | 1.39 µM | CC1(C)[C@@H](OC(=O)CCCC(=O)O)CC[C@]2(C)[C@H]3C(=O)C=C4[C@@H]5C[C@@](C)(C(=O)O)CC[C@]5(C)CC[C@@]4(C)[C@]3(C)CC[C@@H]12 | 
23 | 1.93 µM | CC1(C)[C@@H](OC(=O)COCC(=O)O)CC[C@]2(C)[C@H]3C(=O)C=C4[C@@H]5C[C@@](C)(C(=O)O)CC[C@]5(C)CC[C@@]4(C)[C@]3(C)CC[C@@H]12 | 
